Source: ChEMBL document CHEMBL5325511, “Discovery of N-(4-(Aminomethyl)phenyl)-5-methylpyrimidin-2-amine Derivatives as Potent and Selective JAK2 Inhibitors” (ACS Med Chem Lett, 2023)
Blank lines part the entries; values can stand above or below the molecule they belong to.

Columns and labels:
BaF3 [1] = assay: Induction of apoptosis in mouse BaF3 cells harbouring JAK2 V617F mutant assessed as viable cells at 160 nM incubated for 24 hrs by Annexin V / propidium iodide staining based flow cytometry analysis (reference value: 72.8 %); format: functional; conditions: read-out: Activity
Procedure, shortened: (§1)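 Ba/F3 JAK2V617F cells exposed to compound at 20, 40, 80, 160 and 320 nM, then analysed for apoptosis by flow cytometry. Significance vs control by Dunnett's t test.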

BaF3 [2] = assay: Induction of cell cycle arrest in mouse BaF3 cells harbouring JAK2 […] mutant assessed as accumulation of cells at G0/G1 phase at 8 nM incubated for 24 hrs by propidium iodide staining based flow cytometry analysis (reference value: 56.85 %); format: functional
BaF3 [3] = assay: Induction of cell cycle arrest in mouse BaF3 cells harbouring JAK2 […] mutant assessed as accumulation of cells at S phase at 0.5 nM incubated for 24 hrs by propidium iodide staining based flow cytometry analysis (reference value: 33.80 %); format: functional
[4] = biological target: Tyrosine-protein kinase JAK2 (Mus musculus, UniProt Q62120, V617F); assay: Inhibition of JAK2 V617F mutant in mouse BaF3 cells; format: cell-based
Tyrosine-protein kinase JAK2 (Mus musculus, UniProt Q62120, V617F), sequence (Q62120 as listed by the source V617F): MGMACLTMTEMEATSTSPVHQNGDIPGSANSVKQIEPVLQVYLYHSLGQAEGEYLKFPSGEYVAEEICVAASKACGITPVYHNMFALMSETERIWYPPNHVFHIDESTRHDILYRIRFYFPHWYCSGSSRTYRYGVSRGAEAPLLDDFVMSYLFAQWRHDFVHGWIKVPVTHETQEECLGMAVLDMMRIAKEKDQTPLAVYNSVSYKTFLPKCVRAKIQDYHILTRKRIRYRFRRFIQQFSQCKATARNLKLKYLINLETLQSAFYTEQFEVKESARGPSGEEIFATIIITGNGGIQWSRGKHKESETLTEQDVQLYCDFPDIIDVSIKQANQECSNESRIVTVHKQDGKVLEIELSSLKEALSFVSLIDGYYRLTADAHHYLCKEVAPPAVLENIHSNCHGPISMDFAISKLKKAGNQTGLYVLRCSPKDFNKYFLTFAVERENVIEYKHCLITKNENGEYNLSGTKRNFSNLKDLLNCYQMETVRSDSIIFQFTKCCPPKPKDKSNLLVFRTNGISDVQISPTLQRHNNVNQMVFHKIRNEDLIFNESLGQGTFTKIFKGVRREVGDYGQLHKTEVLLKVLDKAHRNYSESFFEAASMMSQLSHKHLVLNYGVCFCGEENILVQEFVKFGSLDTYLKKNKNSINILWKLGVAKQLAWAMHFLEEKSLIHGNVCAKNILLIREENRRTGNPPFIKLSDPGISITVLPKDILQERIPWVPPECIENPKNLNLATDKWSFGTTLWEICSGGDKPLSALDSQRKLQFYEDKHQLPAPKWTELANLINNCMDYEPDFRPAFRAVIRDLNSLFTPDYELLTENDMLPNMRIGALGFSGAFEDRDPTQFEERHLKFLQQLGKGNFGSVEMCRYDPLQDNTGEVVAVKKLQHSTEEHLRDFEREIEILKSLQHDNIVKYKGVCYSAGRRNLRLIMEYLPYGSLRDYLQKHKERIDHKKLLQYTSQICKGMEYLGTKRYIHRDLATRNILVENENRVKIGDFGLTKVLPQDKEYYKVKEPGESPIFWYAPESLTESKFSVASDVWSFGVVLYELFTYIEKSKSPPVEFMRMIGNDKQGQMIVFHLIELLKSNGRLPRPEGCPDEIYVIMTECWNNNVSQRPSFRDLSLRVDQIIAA
Procedure, shortened: (§2)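 Cell proliferation assay. IC50 is the concentration that inhibits proliferation by 50%, taken from dose–response curves. Mean ± SEM of at least three independent experiments.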

BaF3 [5] = assay: Induction of cell cycle arrest in mouse BaF3 cells harbouring JAK2 […] mutant assessed as accumulation of cells at G2/M phase at 8 nM incubated for 24 hrs by propidium iodide staining based flow cytometry analysis (reference value: 9.34 %); format: functional
BaF3 [6] = assay: Induction of apoptosis in mouse BaF3 cells harbouring JAK2 V617F mutant assessed as necrotic cells at 320 nM incubated for 24 hrs by Annexin V / propidium iodide staining based flow cytometry analysis (reference value: 0.64 %); format: functional; procedure, shortened: as §1
BaF3 [7] = assay: Induction of cell cycle arrest in mouse BaF3 cells harbouring JAK2 […] mutant assessed as accumulation of cells at G2/M phase at 4 nM incubated for 24 hrs by propidium iodide staining based flow cytometry analysis (reference value: 9.34 %); format: functional
BaF3 [8] = assay: Induction of apoptosis in mouse BaF3 cells harbouring JAK2 V617F mutant assessed as early apoptotic cells at 320 nM incubated for 24 hrs by Annexin V / propidium iodide staining based flow cytometry analysis (reference value: 14.4 %); format: functional; procedure, shortened: as §1
BaF3 [9] = assay: Induction of apoptosis in mouse BaF3 cells harbouring JAK2 V617F mutant assessed as necrotic cells at 160 nM incubated for 24 hrs by Annexin V / propidium iodide staining based flow cytometry analysis (reference value: 0.64 %); format: functional; procedure, shortened: as §1
[10] = Selectivity ratio of IC50 for JAK3 (unknown origin) to IC50 for JAK2 (unknown origin)
BaF3 [11] = assay: Induction of apoptosis in mouse BaF3 cells harbouring JAK2 V617F mutant assessed as late apoptotic cells at 20 nM incubated for 24 hrs by Annexin V / propidium iodide staining based flow cytometry analysis (reference value: 12.2 %); format: functional; procedure, shortened: as §1
BaF3 [12] = assay: Induction of cell cycle arrest in mouse BaF3 cells harbouring JAK2 […] mutant assessed as accumulation of cells at S phase at 8 nM incubated for 24 hrs by propidium iodide staining based flow cytometry analysis (reference value: 33.80 %); format: functional
BaF3 [13] = assay: Induction of apoptosis in mouse BaF3 cells harbouring JAK2 V617F mutant assessed as late apoptotic cells at 320 nM incubated for 24 hrs by Annexin V / propidium iodide staining based flow cytometry analysis (reference value: 12.2 %); format: functional; procedure, shortened: as §1
BaF3 [14] = assay: Induction of cell cycle arrest in mouse BaF3 cells harbouring JAK2 […] mutant assessed as accumulation of cells at G2/M phase at 0.5 nM incubated for 24 hrs by propidium iodide staining based flow cytometry analysis (reference value: 9.34 %); format: functional
[15] = Selectivity ratio of IC50 for TYK2 (unknown origin) to IC50 for JAK2 (unknown origin)
BaF3 [16] = assay: Induction of cell cycle arrest in mouse BaF3 cells harbouring JAK2 […] mutant assessed as accumulation of cells at G0/G1 phase at 2 nM incubated for 24 hrs by propidium iodide staining based flow cytometry analysis (reference value: 56.85 %); format: functional
BaF3 [17] = assay: Induction of cell cycle arrest in mouse BaF3 cells harbouring JAK2 […] mutant assessed as accumulation of cells at G0/G1 phase at 0.5 nM incubated for 24 hrs by propidium iodide staining based flow cytometry analysis (reference value: 56.85 %); format: functional
BaF3 [18] = assay: Induction of cell cycle arrest in mouse BaF3 cells harbouring JAK2 […] mutant assessed as accumulation of cells at S phase at 16 nM incubated for 24 hrs by propidium iodide staining based flow cytometry analysis (reference value: 33.80 %); format: functional
BaF3 [19] = assay: Induction of apoptosis in mouse BaF3 cells harbouring JAK2 V617F mutant assessed as late apoptotic cells at 80 nM incubated for 24 hrs by Annexin V / propidium iodide staining based flow cytometry analysis (reference value: 12.2 %); format: functional; procedure, shortened: as §1
BaF3 [20] = assay: Induction of cell cycle arrest in mouse BaF3 cells harbouring JAK2 […] mutant assessed as accumulation of cells at S phase at 4 nM incubated for 24 hrs by propidium iodide staining based flow cytometry analysis (reference value: 33.80 %); format: functional
[21] = biological target: Tyrosine-protein kinase JAK2 (Homo sapiens, UniProt O60674, V617F); assay: Inhibition of JAK2 V617F mutant in human SET2 cells; format: cell-based; procedure, shortened: as §2
Tyrosine-protein kinase JAK2 (Homo sapiens, UniProt O60674, V617F), sequence (O60674 whole entry V617F): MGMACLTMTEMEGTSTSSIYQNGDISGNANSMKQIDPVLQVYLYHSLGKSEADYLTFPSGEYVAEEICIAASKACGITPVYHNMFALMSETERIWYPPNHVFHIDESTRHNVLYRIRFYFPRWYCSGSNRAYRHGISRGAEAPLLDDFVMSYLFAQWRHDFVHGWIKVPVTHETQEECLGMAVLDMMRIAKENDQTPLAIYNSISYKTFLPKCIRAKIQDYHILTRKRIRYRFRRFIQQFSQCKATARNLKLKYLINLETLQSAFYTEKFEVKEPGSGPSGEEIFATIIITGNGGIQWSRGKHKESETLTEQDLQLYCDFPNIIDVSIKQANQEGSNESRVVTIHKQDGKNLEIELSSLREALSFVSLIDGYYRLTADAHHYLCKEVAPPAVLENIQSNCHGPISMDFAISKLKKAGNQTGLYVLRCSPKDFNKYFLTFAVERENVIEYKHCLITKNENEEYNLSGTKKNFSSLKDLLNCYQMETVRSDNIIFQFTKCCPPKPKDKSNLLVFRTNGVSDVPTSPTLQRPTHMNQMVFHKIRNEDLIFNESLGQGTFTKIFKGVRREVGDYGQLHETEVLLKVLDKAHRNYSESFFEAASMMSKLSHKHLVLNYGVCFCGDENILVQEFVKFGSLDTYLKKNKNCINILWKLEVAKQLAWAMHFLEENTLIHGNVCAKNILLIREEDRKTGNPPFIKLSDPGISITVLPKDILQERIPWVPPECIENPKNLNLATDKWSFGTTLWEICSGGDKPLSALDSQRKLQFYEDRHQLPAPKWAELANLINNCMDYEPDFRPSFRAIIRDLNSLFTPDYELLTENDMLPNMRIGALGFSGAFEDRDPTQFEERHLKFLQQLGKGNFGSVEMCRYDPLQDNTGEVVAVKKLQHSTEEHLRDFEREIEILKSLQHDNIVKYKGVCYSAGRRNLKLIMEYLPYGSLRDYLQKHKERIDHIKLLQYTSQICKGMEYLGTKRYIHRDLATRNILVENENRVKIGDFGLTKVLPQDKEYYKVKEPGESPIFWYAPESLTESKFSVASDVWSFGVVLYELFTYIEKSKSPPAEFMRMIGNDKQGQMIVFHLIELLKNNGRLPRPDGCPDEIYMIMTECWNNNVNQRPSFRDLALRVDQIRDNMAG

[22] = Selectivity ratio of IC50 for FLT3 (unknown origin) to IC50 for JAK2 (unknown origin)
BaF3 [23] = assay: Induction of apoptosis in mouse BaF3 cells harbouring JAK2 V617F mutant assessed as viable cells at 20 nM incubated for 24 hrs by Annexin V / propidium iodide staining based flow cytometry analysis (reference value: 72.8 %); format: functional; conditions: read-out: Activity; procedure, shortened: as §1
BaF3 [24] = assay: Induction of apoptosis in mouse BaF3 cells harbouring JAK2 V617F mutant assessed as necrotic cells at 80 nM incubated for 24 hrs by Annexin V / propidium iodide staining based flow cytometry analysis (reference value: 0.64 %); format: functional; procedure, shortened: as §1
BaF3 [25] = assay: Induction of cell cycle arrest in mouse BaF3 cells harbouring JAK2 […] mutant assessed as accumulation of cells at G2/M phase at 2 nM incubated for 24 hrs by propidium iodide staining based flow cytometry analysis (reference value: 9.34 %); format: functional
BaF3 [26] = assay: Induction of apoptosis in mouse BaF3 cells harbouring JAK2 V617F mutant assessed as late apoptotic cells at 40 nM incubated for 24 hrs by Annexin V / propidium iodide staining based flow cytometry analysis (reference value: 12.2 %); format: functional; procedure, shortened: as §1
BaF3 [27] = assay: Induction of apoptosis in mouse BaF3 cells harbouring JAK2 V617F mutant assessed as necrotic cells at 40 nM incubated for 24 hrs by Annexin V / propidium iodide staining based flow cytometry analysis (reference value: 0.64 %); format: functional; procedure, shortened: as §1
BaF3 [28] = assay: Induction of apoptosis in mouse BaF3 cells harbouring JAK2 V617F mutant assessed as viable cells at 40 nM incubated for 24 hrs by Annexin V / propidium iodide staining based flow cytometry analysis (reference value: 72.8 %); format: functional; conditions: read-out: Activity; procedure, shortened: as §1

- IC50 [4]: 25.3 nM
- Ratio IC50 [10]: 54.6
- Ratio IC50 [15]: 41.2
- IC50 [21]: 44.3 nM
- Ratio IC50 [22]: 93.4
Structure (SMILES): C=CS(=O)(=O)NCc1ccc(Nc2ncc(C)c(-c3cnn(C(C)C)c3)n2)cc1
- viability at 0.16 µM (BaF3 [1]): 22.9%
- Activity (BaF3 [2]): 63.86%
- Activity (BaF3 [3]): 31.74%
- Activity (BaF3 [5]): 8.38%
- Activity (BaF3 [6]): 4.33%
- Activity (BaF3 [7]): 7.62%
- Activity (BaF3 [8]): 31%
- Activity (BaF3 [9]): 3.8%
- Activity (BaF3 [11]): 20%
- Activity (BaF3 [12]): 27.77%
- Activity (BaF3 [13]): 40.1%
- Activity (BaF3 [14]): 9.03%
- Activity (BaF3 [16]): 61.14%
- Activity (BaF3 [17]): 59.23%
- Activity (BaF3 [18]): 20.76%
- Activity (BaF3 [19]): 38.7%
- Activity (BaF3 [20]): 29.44%
- viability at 0.02 µM (BaF3 [23]): 53.7%
- Activity (BaF3 [24]): 3.39%
- Activity (BaF3 [25]): 8.29%
- Activity (BaF3 [26]): 26.2%
- Activity (BaF3 [27]): 3.27%
- viability at 0.04 µM (BaF3 [28]): 44.1%

- IC50 ([4]; baf3): 41 nM
- Ratio IC50 [10]: 31
- Ratio IC50 [15]: 25
- IC50 [21]: 475 nM
- Ratio IC50 [22]: 20.7
Structure (SMILES): Cc1cnc(Nc2ccc3c(c2)CCN(C(=O)/C=C/CN(C)C)C3)nc1-c1cnn(C(C)C)c1
- viability at 0.16 µM (BaF3 [1]): 19.4%
- Activity (BaF3 [2]): 58.82%
- Activity (BaF3 [3]): 34.4%
- Activity (BaF3 [5]): 8.98%
- Activity (BaF3 [6]): 3.48%
- Activity (BaF3 [7]): 9.33%
- Activity (BaF3 [8]): 47%
- Activity (BaF3 [9]): 1.89%
- Activity (BaF3 [11]): 12%
- Activity (BaF3 [12]): 32.2%
- Activity (BaF3 [13]): 35.2%
- Activity (BaF3 [14]): 9.64%
- Activity (BaF3 [16]): 56.54%
- Activity (BaF3 [17]): 55.96%
- Activity (BaF3 [18]): 31.63%
- Activity (BaF3 [19]): 25.4%
- Activity (BaF3 [20]): 33.33%
- viability at 0.02 µM (BaF3 [23]): 68.6%
- Activity (BaF3 [24]): 2.64%
- Activity (BaF3 [25]): 15.52%
- Activity (BaF3 [26]): 15.6%
- Activity (BaF3 [27]): 0.89%
- viability at 0.04 µM (BaF3 [28]): 61.1%
